Hits are enriched below; roughly 2.9% of the tested compounds scored in any of these assays.
M1 PAM parental – M1 PAM counterscreen hit in parental CHO-K1 cells; ATP EC20, Fluo-8 calcium fluorescence; 0% at ATP EC20, 100% at ATP max; actives 0.02% (n = 360,000); activation, % at 3 µM;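 active = activation above the run cutoff, the mean activation of all test compounds plus 3 SD, cut at about 40% in these data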;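 also: peak over basal fluorescence ratio in a 140 s read after ATP addition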
OX1R antag-1 – antagonists of human orexin 1 receptor (OX1R); O43613; OX1R-expressing cells, FRET antagonist read-out; inhibition, % at 6.6 µM; actives 1.8% (n = 330,000); AID 485270; in the data active = inhibition mostly above about 38%, no sharp cut-off; inactive = mostly below about 40%
Target sequence (O43613 whole entry, looked up): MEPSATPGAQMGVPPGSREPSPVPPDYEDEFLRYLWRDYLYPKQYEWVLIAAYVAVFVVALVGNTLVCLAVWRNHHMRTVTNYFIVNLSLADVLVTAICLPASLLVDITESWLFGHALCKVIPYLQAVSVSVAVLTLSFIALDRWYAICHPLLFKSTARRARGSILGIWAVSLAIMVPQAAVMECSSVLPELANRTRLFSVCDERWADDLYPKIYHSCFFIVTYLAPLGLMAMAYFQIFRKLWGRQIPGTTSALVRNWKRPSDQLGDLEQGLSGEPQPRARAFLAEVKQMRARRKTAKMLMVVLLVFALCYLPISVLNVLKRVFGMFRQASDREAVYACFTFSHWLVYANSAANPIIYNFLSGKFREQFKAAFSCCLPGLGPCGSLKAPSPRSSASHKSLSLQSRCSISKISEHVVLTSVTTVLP
CHO parental Ca – counter-screen: ATP calcium response change in parental CHO cells | AID 463079 | inhibition, % at 5.6 µM | parental CHO-K1, ATP-induced calcium, Fluo-8 fluorescence | actives 0.63% (n = 330,000);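 active = inhibition above that plate's mean sample inhibition plus 3 SD, cut at about 26% in these data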
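Assay system: untransfected parental CHO cell line. Also added: ATP agonist challenge. Dosing: one dose, 5.6 µM nominal. Measured by: Fluo-8 fluorescence. Read-out: % inhibition. Benchmarks: ATP wells versus no-ATP DMSO wells. Repeats: no replicates.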
OX1R antag-2 – blocks the human orexin 1 receptor; actives 0.43% (n = 330,000); AID 434989; inhibition, % at 5 µM; O43613; CHO/OX1R cells, Fluo-8 calcium fluorescence, orexin A;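 active = inhibition above its plate's threshold, mean inhibition of all tested compounds on the plate plus 3 SD, cut at about 37% in these data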
M1 ag parental – nonselective activator or artifact in parental CHO-K1 cells. actives 0.48% (n = 360,000). Fluo-8 calcium fluorescence; scaled to maximal ATP response, vehicle zero. activation, % at 3 µM; in the data active = activation above about 15%;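 also: untransfected CHO-K1 host cells lacking M1 receptor as counterscreen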
CHO-K1 Ca antag – nonselective inhibitor or artifact in parental CHO-K1 cells | ATP-induced calcium, Fluo-8 fluorescence | inhibition, % at 3 µM | actives 0.6% (n = 360,000) | AID 602250;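 active = inhibition above a per-plate cutoff, the plate's mean sample inhibition plus 3 SD, cut at about 24% in these data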
Numbers stand for hits; i = inactive; nt = no result given.

SMILES | M1 PAM parental | OX1R antag-1 | CHO parental Ca | OX1R antag-2 | M1 ag parental | CHO-K1 Ca antag
CCn1c2ccccc2c2nnc(SCCCn3c(=O)[nH]c4ccccc43)nc21 | i | 35.5 | i | i | i | i
CN(C)S(=O)(=O)N1CCC(Oc2cccc(C(=O)NC3CCCCCC3)c2)CC1 | i | i | i | i | 15 | i
Cc1ccc(NC(=O)c2ccc(NCCN)c([N+](=O)[O-])c2)cc1Cl | i | i | i | i | i | i
CCOc1ccc(NC(=O)CSc2nnc(C3CC3)n2C)cc1S(=O)(=O)N1CCCCC1 | i | i | i | i | i | i
CCOc1ccc(Cl)cc1CSc1ncn[nH]1 | i | i | i | i | i | i
COc1ccc(NC(=O)c2cccc(N3C(=O)C4C5C=CC(C6CC56)C4C3=O)c2)c(OC)c1 (stereo not drawn) | i | i | i | i | 18.0 | i
COc1cccc(NC(=O)Nc2cc(C(=O)O)ccc2C)c1 | i | i | i | i | i | i
Nc1ccc(-c2nc3nc(N)nc(N)c3nc2-c2ccc(N)cc2)cc1 | i | 40 | i | i | i | i
CC1ON=C(c2ccc(F)cc2)NC1=O (stereo not drawn) | i | nt | nt | nt | i | i
O=C(NC1CC1)c1sc2cc([N+](=O)[O-])ccc2c1Cl | i | 69 | i | i | i | i
Cc1cc(C(=O)Cn2nc(C(=O)O)c3ccccc3c2=O)c(C)n1CCc1ccc(Cl)cc1 | i | 49 | i | i | i | i
O=C(Nc1ncc(Cc2ccc(SC(F)F)cc2)s1)c1ccc(OC(F)F)cc1 | i | i | i | 61 | i | i
Cc1ccnc(NC(=O)c2cccc(OC(F)F)c2)n1 | i | i | i | i | i | i
Cc1ccc(C(=O)/C=C2\NCCNC2=O)cc1 | i | i | i | i | i | i
CC(=O)c1c(-c2ccccc2)c2cc(Cl)ccc2[nH]c1=O | i | 67 | i | i | i | i
CCOC(=O)c1sc(NC(=O)C2CCC2)cc1C | i | i | i | i | i | 26
O=C(NCC(c1cccs1)N1CCOCC1)C1CCN(S(=O)(=O)c2ccccc2C(F)(F)F)CC1 (stereo not drawn) | i | i | i | i | i | i
COC(=O)CN1C(=O)[C@H]2[C@@H](c3ccc(C)o3)N3C(=O)CN(Cc4ccccn4)C(=O)[C@@]3(Cc3ccccc3)[C@H]2C1=O | i | i | i | i | i | i
CCn1c2ccccc2c2nnc(SCC(N)=O)nc21 | i | i | i | i | i | i
c1ccc(-c2cc3nccc(-c4ccccn4)n3n2)cc1 | i | 48.4 | i | i | i | i
COc1cccc(NC(=O)C(=O)NCCCN2CCCC2=O)c1 | i | i | i | i | i | i
CN(C)/C=C(\C=O)c1cccc(Cl)c1 | i | i | i | i | i | i
N#C/C(=C/c1ccc(N2CCCCC2)o1)C(=O)Nc1ccc(Cl)cc1 | i | i | 77 | 99 | 79 | 36
CCc1cc(C(=O)Nc2cc(S(=O)(=O)N(CC)CC)ccc2N2CCN(C)CC2)sc1C | i | i | i | i | i | i
NC(=O)C1CCCN(C(=O)CNC(=O)C23CC4CC(CC(C4)C2)C3)C1 (stereo not drawn) | i | nt | nt | nt | i | i
SMILES | M1 PAM parental | OX1R antag-1 | CHO parental Ca | OX1R antag-2 | M1 ag parental | CHO-K1 Ca antag
Nc1nc(Nc2ccccc2F)sc1C(=O)c1ccccc1 | i | i | i | i | i | i
CC(C)c1ccc(N=c2c([N+](=O)[O-])nn(-c3ccc4c(c3)OCCO4)n2O)cc1 | i | i | i | i | i | i
Cc1cc(NC(=O)COC(=O)c2cc([N+](=O)[O-])ccc2N2CCOCC2)ccc1Br | i | 36.9 | i | i | i | i
COc1cccc(Cn2nnc(C(=O)Nc3ccc(C)cc3)c2N)c1 | i | i | i | i | i | i
Cc1ccsc1C(=O)NNC(=O)COc1ccccc1Cl | i | i | i | i | i | 31
O=C(O)CN1C(=O)c2ccc(Oc3ccc([N+](=O)[O-])cc3)cc2C1=O | i | 52.6 | i | i | i | i
Cc1c(C#N)c(O)[nH]c(=O)c1N=Nc1ccc(S(N)(=O)=O)cc1 | i | 41 | i | i | i | i
O=c1ncn(C2CCCCC2)c(=O)[nH]1 | i | nt | nt | nt | i | i
Cc1ccc(C)c(S(=O)(=O)N2CCCOC2CNC(=O)C(=O)NCCN2CCOCC2)c1 (stereo not drawn) | i | i | i | i | i | i
C[C@H]1CN([C@@H](C)CO)S(=O)(=O)c2ccc(Br)cc2O[C@@H]1CN(C)C(=O)Cc1cccnc1 | i | nt | nt | nt | i | i
COc1cccc(Nc2c([N+](=O)[O-])cncc2[N+](=O)[O-])c1 | i | 76 | i | i | i | i
O=c1[nH]c2ccc(N/C(=N/S(=O)(=O)c3ccccc3)c3ccccc3)cc2[nH]1 | i | i | i | i | i | 27.3
O=C(N=C1N=C2C=CC(Br)=CN2Cc2ccccc21)c1ccc([N+](=O)[O-])cc1[N+](=O)[O-] | i | 45.2 | i | i | i | i
COc1cc(/C=C2/SC(=O)NC2=O)ccc1Oc1ccc([N+](=O)[O-])cc1[N+](=O)[O-] | i | 47.3 | i | i | i | i
O=C(NCc1ccccc1)c1ccc(-c2ccccc2F)o1 | i | 59 | i | i | i | i
CC(=O)Nc1ccccc1-c1cccc2nccn12 | i | nt | nt | nt | i | i
COC(=O)c1sc(S(=O)(=O)N2CCN(c3ccccc3F)CC2)c(C(=O)OC)c1C | i | i | i | i | i | i
Cc1ccc(Nc2nnc(C)c3ccccc23)c(C)c1 | i | i | i | i | i | i
CCC(=O)N1CCCc2cc(S(=O)(=O)N3CCN(c4ccccn4)CC3)ccc21 | i | i | i | i | i | i
Cc1c(CCOC(=O)c2ccccc2)sc[n+]1CC(=O)c1ccc(Br)cc1 | i | i | i | i | i | i
CCCN1CCN(C(=O)c2ccc(CS(=O)c3ccc(F)cc3)o2)CC1 (stereo not drawn) | i | i | i | i | i | i
Cc1ccc(-n2nnnc2SCn2nnc3ccccc3c2=O)cc1 | i | i | i | i | i | i
O=C(O)C1CCN(C(=O)CSc2nc3ccccc3s2)CC1 | i | i | i | i | i | i
CCc1cc(C(=O)Nc2cc(Cl)ccc2N2CCN(C)CC2)sc1C | i | i | i | i | i | 28
Cc1nc2ccc(NC(=O)c3ccc4ccccc4n3)cc2s1 | i | 65 | i | i | i | i
O=C(c1cc2ccccc2o1)N1CCC(N2CCC(C(=O)N3CCCC3)CC2)CC1 | i | i | i | i | i | 24.1
COc1ccc(NC(=O)c2c(OC)cccc2OC)c(OC)c1 | i | 46 | i | i | i | i
